Data: ChEMBL document CHEMBL3351820, “Development of novel membrane active lipidated peptidomimetics active against drug resistant clinical isolates” (Bioorg Med Chem, 2014)
Values after ≈ are worked out from the molar mass of the structure shown. Active and inactive are the calls of the source. The calls are words filed in the database; no cut-off is given here. Where a SMILES comes first, the peptide text is derived from it. [ ]: non-standard residue; d: D form. The star is where a group is joined. Stearoyl = CCCCCCCCCCCCCCCCCC(=O)*; Myristoyl = CCCCCCCCCCCCCC(=O)*; 3Abz = Nc1cccc(C(=O)O)c1; Orn = NCCC[CH](N)C(=O)O

Tests used:
Staphylococcus aureus [1] = experiment: Antibacterial activity against methicillin-resistant Staphylococcus aureus PGI/ DML03149 clinical isolate after 18 hrs by micro dilution broth assay; type: functional; conditions: PGI/ DML03149, 18 h
Staphylococcus aureus [2] = experiment: Antibacterial activity against Staphylococcus aureus MTCC 3160 after 18 hrs by micro dilution broth assay; type: functional; conditions: MTCC 3160, 18 h
Method in brief: (§1)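 Broth microdilution (modified CLSI): mid-log inoculum at 10^5 CFU/mL in Mueller-Hinton broth; serial 2-fold dilutions of sample in 0.001% acetic acid with 0.2% BSA added. Incubated overnight at 37 °C with agitation; A600 read at 18 h. Drug-free culture and uninoculated broth as controls; triplicate.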

Staphylococcus aureus [3] = experiment: Growth inhibition of Staphylococcus aureus MTCC 3160 at 2 times MIC by time-kill assay; type: functional, organism-based
Method in brief: (§2)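 Time-kill: mid-log cells (2×10^5 CFU/mL) in MHB, untreated or exposed at 1, 2, 4 and 8×MIC at 37 °C. Aliquots taken at 0, 15, 30, 60, 120 and 240 min, serially 10-fold diluted, plated on Mueller-Hinton agar for 18 h at 37 °C. Log CFU/mL plotted against time versus untreated control; two independent experiments in triplicate.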

[4] = Hemolytic activity in human RBCs; type: ADME, cell-based, Erythrocyte; conditions: red blood cells (RBCs)
Method in brief: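 Washed fresh human erythrocytes, 4% (v/v) in PBS (35 mM phosphate, 150 mM NaCl, pH 7.2), mixed 1:1 with 2-fold dilutions in PBS. Incubated 1 h at 37 °C without agitation, then centrifuged at 1000 g for 5 min. Supernatant hemoglobin read at 440 nm; % hemolysis = 100(A−A0)/(At−A0).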

[5] = Stability in human plasma after 4 days by analytical RP-HPLC; type: ADME, cell-free; conditions: read-out: Stability
Method in brief: (§3)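 Heparinized fresh human plasma (1 mL) plus 50 μL of a […] aqueous stock, incubated at 37 °C. At intervals, 100 μL aliquots precipitated with 200 μL 95% ethanol, held 15 min at 4 °C, spun at 18,000 g for 2 min. Supernatant analysed by C18 RP-HPLC.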

Candida albicans [6] = experiment: Antifungal activity against Candida albicans ATCC 24433 after 48 to 72 hrs by M27-A method; type: functional
Method in brief: (§4)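 Fungi at 2.5×10^3 cfu/mL in RPMI 1640 (L-glutamine, no glucose or NaHCO3, buffered pH 7.0 with 0.165 M MOPS), mixed 1:1 with serial 2-fold aqueous dilutions. Incubated at 37 °C with shaking, 24 h for Aspergillus, 48-72 h for Candida and Cryptococcus; A600 read. MIC taken as lowest concentration with no growth.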

Pseudomonas aeruginosa = experiment: Antibacterial activity against Pseudomonas aeruginosa MTCC 2295 after 18 hrs by micro dilution broth assay; type: functional; conditions: MTCC 2295, 18 h; method in brief: as §1
[7] = Therapeutic index, ratio of HC50 for human RBCs to MIC for Escherichia coli MTCC 0723; conditions: red blood cells (RBCs), read-out: TI
[8] = Therapeutic index, ratio of HC50 for human RBCs to MIC for Staphylococcus aureus MTCC 3160; conditions: red blood cells (RBCs), read-out: TI
[9] = Membrane permeabilization activity assessed as release of calcein from PC/PE/PI/ergosterol liposomes at 4 ug/ml after 5 mins by spectrofluorimetry; type: ADME
Method in brief: (§5)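 Calcein-loaded LUVs, PE/PG (bacterial mimic) or PC/PE/PI/ergosterol (fungal mimic), exposed to 1-20 μg/mL for 5 min before fluorescence reading. Triton X-100 in Tris-HCl/NaCl/EDTA buffer sets 100% leakage; % leakage = 100(F−F0)/(Ft−F0). Run in triplicate, two independent experiments, mean ± SD.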

Staphylococcus aureus [10] = experiment: Membrane disruption effect in Staphylococcus aureus MTCC 3160 assessed as surface blebs and aggregation at 4 times MIC by scanning electron microscopy; type: functional, organism-based
Method in brief: (§6)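 SEM: E. coli and S. aureus at 1×10^6 CFU/mL in 10 mM PBS pH 7.4 with 100 mM NaCl, exposed at 4×MIC at 37 °C. […] After 30 min, cells fixed in 4% glutaraldehyde/0.2 M cacodylate for 3 h at 4 °C, ethanol-dehydrated, HMDS-dried, gold-coated (~20 nm).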

Escherichia coli [11] = experiment: Growth inhibition of Escherichia coli MTCC 0723 at 2 times MIC by time-kill assay; type: functional, organism-based; method in brief: as §2
[12] = Membrane permeabilization activity assessed as release of calcein from PE/PG liposomes at 20 ug/ml after 5 mins by spectrofluorimetry; type: ADME; method in brief: as §5
Cryptococcus neoformans = experiment: Antifungal activity against Cryptococcus neoformans ATCC 2344 after 48 to 72 hrs by M27-A method; type: functional; method in brief: as §4
Aspergillus fumigatus [13] = experiment: Antifungal activity against fluconazole-resistant Aspergillus fumigatus IGMC/LM1/0336 after 24 hrs by M27-A method; type: functional; conditions: IGMC/LM1/0336, 24 h
Method in brief: (§7)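 Fungi at 2.5×10^3 cfu/mL in RPMI 1640 (L-glutamine, no glucose or NaHCO3, pH 7.0 with 0.165 M MOPS). Mixed 1:1 with serial 2-fold dilutions in water, incubated at 37 °C with shaking, 24 h for A. fumigatus and 48–72 h for C. albicans. Growth read by absorbance at 600 nm. MIC taken as the lowest concentration with no growth.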

Escherichia coli [14] = experiment: Antibacterial activity against Escherichia coli MTCC 0723 after 18 hrs by micro dilution broth assay; type: functional; conditions: MTCC 0723, 18 h; method in brief: as §1
Plasma = experiment: Stability in human plasma after 24 hrs by analytical RP-HPLC; type: ADME, cell-free; method in brief: as §3
Escherichia coli [15] = experiment: Bactericidal activity against Escherichia coli MTCC 0723 assessed as log reduction in bacterial growth at 4 to 8 times MIC up to 30 mins by time-kill assay relative to control; type: functional; method in brief: as §2
Escherichia coli [16] = experiment: Membrane disruption effect in Escherichia coli MTCC 0723 assessed as surface blebs and aggregation at 4 times MIC by scanning electron microscopy; type: functional, organism-based; method in brief: as §6
Escherichia coli [17] = experiment: Antibacterial activity against imipenem-resistant Escherichia coli PGI/ DML02292 clinical isolate after 18 hrs by micro dilution broth assay; type: functional; conditions: PGI/ DML02292, 18 h
Staphylococcus aureus [18] = experiment: Bactericidal activity against Staphylococcus aureus MTCC 3160 at 4 to 8 times MIC by time-kill assay; type: functional, organism-based; method in brief: as §2
Candida albicans [19] = experiment: Antifungal activity against fluconazole-resistant Candida albicans PGI/ DML0109 clinical isolate after 48 to 72 hrs by M27-A method; type: functional; method in brief: as §7
Escherichia coli [20] = experiment: Binding affinity to Escherichia coli plasmid DNA at 12 ug/ml after 1 hr by gel retardation assay
Method in brief: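 Gel retardation: 100 ng plasmid DNA from E. coli PGI/DML02292 mixed with varying peptide amounts in binding buffer (10 mM Tris-HCl pH 8.0, 5% glycerol, 1 mM EDTA, 1 mM DTT, 20 mM KCl, 50 μg/mL BSA). Held 1 h at room temperature, then run on 1% agarose in 0.5× TBE. Polymyxin B as standard.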

[21] = Proteolytic stability assessed as alpha-chymotrypsin (unknown origin)-mediated degradation after 4 days by analytical RP-HPLC; type: ADME, Homo sapiens; conditions: 96 h
Method in brief: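 Peptide (1 mg/mL sample solution) and enzyme solution (1 mg per 50 mL) in 0.1 M NH4HCO3 pH 8.2, combined with buffer and incubated at 37 °C. Aliquots taken over time, quenched with 10% formic acid. Remaining peptide quantified by C18 RP-HPLC with a water/acetonitrile gradient (0.05% TFA); enzyme-free control run alongside.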

[22] = Membrane permeabilization activity assessed as release of calcein from PC/PE/PI/ergosterol liposomes at 20 ug/ml after 5 mins by spectrofluorimetry; type: ADME; method in brief: as §5
Aspergillus niger = experiment: Antifungal activity against Aspergillus niger ATCC 64028 after 24 hrs by M27-A method; type: functional; conditions: ATCC 64028, 24 h; method in brief: as §4
Escherichia coli [23] = experiment: Bactericidal activity against Escherichia coli MTCC 0723 at 4 to 8 times MIC by time-kill assay; type: functional, organism-based; method in brief: as §2
Bacillus subtilis = experiment: Antibacterial activity against Bacillus subtilis MTCC 2763 after 18 hrs by micro dilution broth assay; type: functional; conditions: MTCC 2763, 18 h; method in brief: as §1
Staphylococcus aureus [24] = experiment: Bactericidal activity against Staphylococcus aureus MTCC 3160 assessed as log reduction in bacterial growth at 4 to 8 times MIC up to 30 mins by time-kill assay relative to control; type: functional; method in brief: as §2
Staphylococcus aureus [25] = experiment: Antibacterial activity against methicillin-resistant Staphylococcus aureus PGI/ DML03149 clinical isolate after 16 days by serial passage resistance development assay; type: functional, organism-based
Method in brief: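 MRSA clinical isolate serially passaged for 16 days. Each day MICs were set up in microtiter wells over doubling-dilution concentrations, 18 h incubation. Cells from triplicate wells at the concentration still permitting visible growth were diluted to about 2×10^5 CFU/mL to seed the next exposure. MIC was tracked across passages.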

Aspergillus fumigatus [26] = experiment: Antifungal activity against Aspergillus fumigatus ATCC 42203 after 24 hrs by M27-A method; type: functional; conditions: ATCC 42203, 24 h; method in brief: as §4
[27] = Membrane permeabilization activity assessed as release of calcein from PE/PG liposomes at 4 ug/ml after 5 mins by spectrofluorimetry; type: ADME; method in brief: as §5
Aspergillus fumigatus [28] = experiment: Membrane disruption effect in Aspergillus fumigatus ATCC 42203 assessed as surface blebs and aggregation at 4 times MIC by scanning electron microscopy; type: functional, organism-based

For CCCCCCCCCCCCCC(=O)Nc1cccc(C(=O)NC(CCCN)C(=O)NC(CCCN)C(=O)NC(CCCN)C(=O)NC(CCCN)C(N)=O)c1 (configuration not stated) ({Myristoyl-3Abz}-[Orn][Orn][Orn][Orn]-NH2; configuration not given here), the MIC (Staphylococcus aureus [1]) was 2 µg/mL (≈ 2.49 µM), the MIC (Staphylococcus aureus [2]) was 1.5 µg/mL (≈ 1.87 µM) and the “growth inhibition (GI)” value (Staphylococcus aureus [3]) was “Active”. The HC50 [4] was 500 µg/mL, the remaining at 96 h [5] was 76% and the MIC (Candida albicans [6]) was 3.1 µg/mL (≈ 3.86 µM). For the same molecule, the MIC (Pseudomonas aeruginosa) was 2 µg/mL (≈ 2.49 µM), the selectivity ratio [7] was 400 and the selectivity ratio [8] was 333. For the same molecule, the Activity [9] was 29%, the Activity (Staphylococcus aureus [10]) was “Active” and the “growth inhibition (GI)” value (Escherichia coli [11]) was “Active”. For the same molecule, the Activity [12] was 93%, the MIC (Cryptococcus neoformans) was 6.25 µg/mL (≈ 7.78 µM) and the MIC (Aspergillus fumigatus [13]) was 4 µg/mL (≈ 4.98 µM). For the same molecule, the MIC (Escherichia coli [14]) was 1.25 µg/mL (≈ 1.56 µM), the Stability (Plasma) was “Stable” and the FC (Escherichia coli [15]) was 5. For the same molecule, the Activity (Escherichia coli [16]) was “Active”, the MIC (Escherichia coli [17]) was 3.1 µg/mL (≈ 3.86 µM) and the Activity (Staphylococcus aureus [18]) was “Active”. For the same molecule, the MIC (Candida albicans [19]) was 4 µg/mL (≈ 4.98 µM), the Activity (Escherichia coli [20]) was “inactive” and the Stability [21] was “Stable”. For the same molecule, the Activity [22] was 77%, the MIC (Aspergillus niger) was 3 µg/mL (≈ 3.74 µM) and the Activity (Escherichia coli [23]) was “Active”. For the same molecule, the MIC (Bacillus subtilis) was 10 µg/mL (≈ 12.5 µM), the FC (Staphylococcus aureus [24]) was 5 and the Activity (Staphylococcus aureus [25]) was “Active”. For the same molecule, the MIC (Aspergillus fumigatus [26]) was 2.25 µg/mL (≈ 2.8 µM) and the Activity [27] was 58%.

In the case of CCCCCCCCCCCCCCCCCC(=O)Nc1cccc(C(=O)NC(CCCN)C(=O)NC(CCCN)C(=O)NC(CCCN)C(=O)NC(CCCN)C(N)=O)c1 (configuration not stated) ({Stearoyl-3Abz}-[Orn][Orn][Orn][Orn]-NH2; configuration not given here), the Activity (Aspergillus fumigatus [28]) is reported as “Active”, the MIC (Staphylococcus aureus [1]) is reported as 10.5 µg/mL (≈ 12.2 µM) and the MIC (Staphylococcus aureus [2]) is reported as 10 µg/mL (≈ 11.6 µM). The HC50 [4] was 200 µg/mL, the MIC (Candida albicans [6]) was 1.5 µg/mL (≈ 1.75 µM) and the MIC (Pseudomonas aeruginosa) was 6.25 µg/mL (≈ 7.27 µM). For the same molecule, the selectivity ratio [7] was 57.1, the selectivity ratio [8] was 20 and the Activity [9] was 57%. The Activity [12] was 84%, the MIC (Cryptococcus neoformans) was 5.5 µg/mL (≈ 6.4 µM) and the MIC (Aspergillus fumigatus [13]) was 2 µg/mL (≈ 2.33 µM). For the same molecule, the MIC (Escherichia coli [14]) was 3.5 µg/mL (≈ 4.07 µM), the MIC (Escherichia coli [17]) was 5 µg/mL (≈ 5.82 µM) and the MIC (Candida albicans [19]) was 2 µg/mL (≈ 2.33 µM). For the same molecule, the Activity [22] was 89%, the MIC (Aspergillus niger) was 1.5 µg/mL (≈ 1.75 µM) and the MIC (Bacillus subtilis) was 12.5 µg/mL (≈ 14.5 µM). The MIC (Aspergillus fumigatus [26]) was 1.5 µg/mL (≈ 1.75 µM) and the Activity [27] was 44%.
